Assay results reported in ChEMBL document CHEMBL4038328, “Structure-Guided Optimization of HIV Integrase Strand Transfer Inhibitors” (J Med Chem, 2017).

What was measured:
[1] = system: Human immunodeficiency virus 1; experiment: Selectivity ratio of EC50 for VSV-G pseudotyped HIV1 harboring integrase N155H mutant infected in HOS cells to EC50 for VSV-G pseudotyped HIV1 harboring wild-type integrase infected in HOS cells; format: functional
Summary of the method: (§1)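 Fold change is the EC50 against the mutant-IN vector divided by the EC50 against the WT-IN vector. Both come from the single-round luciferase infectivity assay in HOS cells, with a 3 h compound pretreatment followed by 48 h infection.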

[2] = system: Human immunodeficiency virus 1; experiment: Selectivity ratio of EC50 for VSV-G pseudotyped HIV1 harboring integrase H51Y mutant infected in HOS cells to EC50 for VSV-G pseudotyped HIV1 harboring wild-type integrase infected in HOS cells; format: functional; summary of the method: as §1
[3] = system: Human immunodeficiency virus 1; experiment: Antiviral activity against VSV-G pseudotyped HIV1 harboring integrase Y143R mutant infected in HOS cells pretreated […] for 3 hrs followed by viral infection measured after 48 hrs by luciferase reporter gene assay; format: functional, cell-based; conditions: Human immunodeficiency virus 1, HOS
Summary of the method: (§2)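 Single-round luciferase HIV-1 vector (pNLNgoMIVR−ΔLUC carrying WT or mutant IN) was pseudotyped with VSV-g by calcium phosphate co-transfection of 293 cells, and supernatant was harvested after 48 h. HOS cells were seeded at 4000/well in DMEM with 5% FBS and 5% newborn calf serum. They were pretreated 3 h at 37 °C with 5–0.0001 μM (11 serial dilutions), then infected for 48 h. Luminescence was normalized to untreated cells, and EC50 came from nonlinear regression.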

[4] = system: Human immunodeficiency virus 1; experiment: Antiviral activity against VSV-G pseudotyped HIV1 harboring integrase R263K mutant infected in HOS cells pretreated […] for 3 hrs followed by viral infection measured after 48 hrs by luciferase reporter gene assay; format: functional, cell-based; conditions: Human immunodeficiency virus 1, HOS; summary of the method: as §2
[5] = system: Human immunodeficiency virus 1; experiment: Antiviral activity against VSV-G pseudotyped HIV1 harboring wild-type integrase infected in HOS cells pretreated […] for 3 hrs followed by viral infection measured after 48 hrs by luciferase reporter gene assay; format: functional, cell-based; conditions: Human immunodeficiency virus 1, HOS; summary of the method: as §2
[6] = system: Human immunodeficiency virus 1; experiment: Selectivity ratio of EC50 for VSV-G pseudotyped HIV1 harboring integrase E92Q mutant infected in HOS cells to EC50 for VSV-G pseudotyped HIV1 harboring wild-type integrase infected in HOS cells; format: functional; summary of the method: as §1
[7] = system: Human immunodeficiency virus 1; experiment: Selectivity ratio of EC50 for VSV-G pseudotyped HIV1 harboring integrase H51Y/R263K double mutant infected in HOS cells to EC50 for VSV-G pseudotyped HIV1 harboring wild-type integrase infected in HOS cells; format: functional; summary of the method: as §1
[8] = system: Human immunodeficiency virus 1; experiment: Selectivity ratio of EC50 for VSV-G pseudotyped HIV1 harboring integrase Y143R mutant infected in HOS cells to EC50 for VSV-G pseudotyped HIV1 harboring wild-type integrase infected in HOS cells; format: functional; summary of the method: as §1
[9] = system: Human immunodeficiency virus 1; experiment: Antiviral activity against VSV-G pseudotyped HIV1 harboring integrase T66I mutant infected in HOS cells pretreated […] for 3 hrs followed by viral infection measured after 48 hrs by luciferase reporter gene assay; format: functional, cell-based; conditions: Human immunodeficiency virus 1, HOS; summary of the method: as §2
[10] = system: Human immunodeficiency virus 1; experiment: Antiviral activity against VSV-G pseudotyped HIV1 harboring integrase H51Y mutant infected in HOS cells pretreated […] for 3 hrs followed by viral infection measured after 48 hrs by luciferase reporter gene assay; format: functional, cell-based; conditions: Human immunodeficiency virus 1, HOS; summary of the method: as §2
HOS = experiment: Cytotoxicity against HOS cells assessed as reduction in cell viability after 48 hrs by ATPLite luminescence assay; format: cell-based; conditions: human, hos, 48 h
Summary of the method: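 HOS cells seeded at 4000 per well the day before, exposed to compounds over 250 to 0.05 μM at 37 °C for 48 h. ATP measured by luminescence after lysis and 20 min signal development at room temperature.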

[11] = system: Human immunodeficiency virus 1; experiment: Selectivity ratio of EC50 for VSV-G pseudotyped HIV1 harboring integrase R263K mutant infected in HOS cells to EC50 for VSV-G pseudotyped HIV1 harboring wild-type integrase infected in HOS cells; format: functional; summary of the method: as §1
[12] = system: Human immunodeficiency virus 1; experiment: Antiviral activity against VSV-G pseudotyped HIV1 harboring integrase E92Q mutant infected in HOS cells pretreated […] for 3 hrs followed by viral infection measured after 48 hrs by luciferase reporter gene assay; format: functional, cell-based; conditions: Human immunodeficiency virus 1, HOS; summary of the method: as §2
[13] = system: Human immunodeficiency virus 1; experiment: Antiviral activity against VSV-G pseudotyped HIV1 harboring integrase N155H mutant infected in HOS cells pretreated […] for 3 hrs followed by viral infection measured after 48 hrs by luciferase reporter gene assay; format: functional, cell-based; conditions: Human immunodeficiency virus 1, HOS; summary of the method: as §2
[14] = system: Human immunodeficiency virus 1; experiment: Selectivity ratio of EC50 for VSV-G pseudotyped HIV1 harboring integrase G118R mutant infected in HOS cells to EC50 for VSV-G pseudotyped HIV1 harboring wild-type integrase infected in HOS cells; format: functional; summary of the method: as §1
[15] = system: Human immunodeficiency virus 1; experiment: Antiviral activity against VSV-G pseudotyped HIV1 harboring integrase G118R mutant infected in HOS cells pretreated […] for 3 hrs followed by viral infection measured after 48 hrs by luciferase reporter gene assay; format: functional, cell-based; conditions: Human immunodeficiency virus 1, HOS; summary of the method: as §2
[16] = system: Human immunodeficiency virus 1; experiment: Selectivity ratio of EC50 for VSV-G pseudotyped HIV1 harboring integrase G140S/Q148H mutant infected in HOS cells to EC50 for VSV-G pseudotyped HIV1 harboring wild-type integrase infected in HOS cells; format: functional; summary of the method: as §1
[17] = system: Human immunodeficiency virus 1; experiment: Antiviral activity against VSV-G pseudotyped HIV1 harboring integrase G140S/Q148H double mutant infected in HOS cells pretreated […] for 3 hrs followed by viral infection measured after 48 hrs by luciferase reporter gene assay; format: functional, cell-based; conditions: Human immunodeficiency virus 1, HOS; summary of the method: as §2
[18] = system: Human immunodeficiency virus 1; experiment: Antiviral activity against VSV-G pseudotyped HIV1 harboring integrase H51Y/R263K double mutant infected in HOS cells pretreated […] for 3 hrs followed by viral infection measured after 48 hrs by luciferase reporter gene assay; format: functional, cell-based; conditions: Human immunodeficiency virus 1, HOS; summary of the method: as §2
[19] = system: Human immunodeficiency virus 1; experiment: Selectivity ratio of EC50 for VSV-G pseudotyped HIV1 harboring integrase T66I mutant infected in HOS cells to EC50 for VSV-G pseudotyped HIV1 harboring wild-type integrase infected in HOS cells; format: functional; summary of the method: as §1
[20] = Inhibition of HIV1 integrase strand transfer activity using 5'-end 32P labeled DNA substrate measured after 2 hrs by PAGE based phosphor imaging method; design: species or system Human immunodeficiency virus 1
Summary of the method: (§3)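 Gel-based assay, Mg2+ cofactor: 400 nM integrase with 20 nM DNA substrate 5′-32P-labeled on transferred strand in 50 mM MOPS pH 7.2, 7.5 mM MgCl2, 14 mM 2-mercaptoethanol, inhibitor or DMSO; 2 h at 37 °C. Stopped with formamide/SDS loading buffer; products resolved on 16% denaturing polyacrylamide gels, quantified by phosphorimaging.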

[21] = Inhibition of HIV1 integrase 3' processing activity using 5'-end 32P labeled DNA substrate measured after 2 hrs by PAGE based phosphor imaging method; design: species or system Human immunodeficiency virus 1; summary of the method: as §3

Row | Structure (SMILES) | Ratio EC50 [1] | EC50 [3] | EC50 [5] | Ratio EC50 [8] | CC50 (HOS) | EC50 [13] | Ratio EC50 [16] | EC50 [17] | IC50 [20] | IC50 [21] | other results
1 | CC(=O)OCCCCCc1cnc2c(c1)c(NCCO)c(C(=O)NCc1ccc(F)cc1F)c(=O)n2O | 2 | 0.0041 µM | 0.0053 µM | 0.8 | > 100 µM | 0.01 µM | 1 | 0.0053 µM | – | – | Ratio EC50 [2]: 1; EC50 [4]: 0.0036 µM; Ratio EC50 [6]: 0.7; Ratio EC50 [7]: 3; EC50 [9]: 0.0012 µM; EC50 [10]: 0.0074 µM; Ratio EC50 [11]: 0.7; EC50 [12]: 0.0038 µM; Ratio EC50 [14]: 3; EC50 [15]: 0.015 µM; EC50 [18]: 0.015 µM; Ratio EC50 [19]: 0.2
2 | Nc1c(C(=O)NCc2ccc(F)cc2F)c(=O)n(O)c2ncc(CCc3ccccc3)cc12 | 4 | 0.0055 µM | 0.0056 µM | 1 | 18 µM | 0.021 µM | 25 | 0.14 µM | 0.014 µM | 48 µM | –
3 | COc1ccc2c(N)c(C(=O)NCc3ccc(F)cc3F)c(=O)n(O)c2n1 | 13 | 0.062 µM | 0.03 µM | 2 | 2.2 µM | 0.4 µM | 120 | 3.6 µM | 0.011 µM | 18 µM | –
4 | Nc1c(C(=O)NCc2ccc(F)cc2F)c(=O)n(O)c2ncc(/C=C/C(=O)NCCO)cc12 | – | – | 0.196 µM | – | > 250 µM | – | – | – | 0.007 µM | – | –
5 | Nc1c(C(=O)NCc2ccc(F)cc2F)c(=O)n(O)c2ncc(CCCOCCO)cc12 | 3 | 0.0012 µM | 0.0016 µM | 0.8 | > 250 µM | 0.0042 µM | 22 | 0.035 µM | 0.002 µM | 1.5 µM | –
6 | COc1ccc2c(O)c(C(=O)NCc3ccc(F)cc3F)c(=O)n(O)c2n1 | – | – | 0.215 µM | – | 12 µM | – | – | – | 0.033 µM | 32 µM | –
7 | CC(C)NC(=O)CCc1cnc2c(c1)c(N)c(C(=O)NCc1ccc(F)cc1F)c(=O)n2O | 2 | 0.0087 µM | 0.005 µM | 2 | > 250 µM | 0.011 µM | 3 | 0.013 µM | 0.002 µM | – | –
8 | Nc1c(C(=O)NCc2ccc(F)cc2F)c(=O)n(O)c2nc(N3CCCCC3)ccc12 | – | – | – | – | – | – | – | – | 54 µM | > 333 µM | –
9 | Nc1c(C(=O)NCc2ccc(F)cc2F)c(=O)n(O)c2ncc(CCC(=O)NCCO)cc12 | – | – | 0.263 µM | – | > 250 µM | – | – | – | 0.002 µM | – | –
10 | CN(C)CCCc1cnc2c(c1)c(N)c(C(=O)NCc1ccc(F)cc1F)c(=O)n2O | 5 | 0.007 µM | 0.0061 µM | 1 | 5 µM | 0.029 µM | 5 | 0.032 µM | 0.014 µM | 3 µM | –
11 | O=C(NCc1ccc(F)cc1F)c1c(O)c2cc(CCCCCO)cnc2n(O)c1=O | 1 | 0.0083 µM | 0.024 µM | 0.3 | > 250 µM | 0.032 µM | 1 | 0.029 µM | 0.012 µM | 14.3 µM | –
12 | Nc1c(C(=O)NCc2ccc(F)cc2F)c(=O)n(O)c2ncc(CCCCc3ccccc3)cc12 | 4 | 0.0047 µM | 0.011 µM | 0.4 | 13 µM | 0.039 µM | 12 | 0.128 µM | – | 42 µM | –
